Assay outcomes from PubChem BioAssay.
MrgX1 agonist – human MrgX1 receptor agonism, primary screen. Q96LB2. MrgX1-HEK293 cells, Fluo-4 calcium fluorescence, agonist mode; active compounds read high. B-score at 10 µM. 310,000 compounds, 0.44% hits. AID 588627;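 active means calcium response B-score plate-corrected fluorescence ratio at least 3 library SD, with starting fluorescence B-score inside 5 SD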
Target sequence (Q96LB2 whole entry, looked up): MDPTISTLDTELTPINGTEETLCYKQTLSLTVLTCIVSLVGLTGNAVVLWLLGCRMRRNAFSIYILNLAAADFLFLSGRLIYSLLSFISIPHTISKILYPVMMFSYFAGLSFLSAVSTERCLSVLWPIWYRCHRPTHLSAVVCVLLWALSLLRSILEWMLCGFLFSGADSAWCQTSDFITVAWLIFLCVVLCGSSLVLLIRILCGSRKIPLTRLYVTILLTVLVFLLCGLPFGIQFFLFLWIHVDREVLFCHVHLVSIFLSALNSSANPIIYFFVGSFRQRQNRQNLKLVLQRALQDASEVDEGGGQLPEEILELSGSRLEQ
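Assay system: MrgX1-expressing HEK293 cells / Amount: fifteen thousand cells per well / Doses: test compound in the initial addition of three / Timing: cells plated overnight, dye loaded 0.5 h 37 °C, 0.5 h room temperature / Technique: kinetic calcium dye fluorescence, Fluo-4 NW / Control set: positive and negative controls per plate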
MrgX1 allo act – human MrgX1 positive allosteric modulation, primary screen | MrgX1-HEK293, Fluo-4 calcium flux, FDSS; active compounds read high | B-score at 10 µM | Q96LB2 | 310,000 compounds, 0.63% hits;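 active means plate-corrected calcium response at least 3 library SD above typical, normal starting fluorescence, not activating the receptor alone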;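 further: compound read alongside a low EC10 to EC30 dose of BAM8-22 agonist; peak minus trough fluorescence over baseline measured at the second addition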
RGS4 pot – potentiators or activators of RGS4. B-score at 10 µM. HEK293 M3R/inducible RGS4, carbachol calcium flux Fluo4; active compounds read low. 310,000 compounds, 0.92% hits;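 active means B-score of the integrated calcium signal more than 4 SD below the library mean, with starting fluorescence not abnormally high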;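 further: negative B-score means reduced calcium response which marks RGS4 activation or potentiation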
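Material: M3R-expressing HEK293 line, RGS4 induced by doxycycline | Schedule: Overnight RGS4 induction, 30 min dye load 37 °C, 20 min compound RT | Measured by: Fluo4 fluorescence kinetic imaging of calcium | Read-out: Integrated calcium ratio converted to B score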
MrgX1 antag – blocks BAM8-22 activation of human MrgX1 receptor; Q96LB2; 310,000 compounds, 1.3% hits; B-score at 10 µM; MRGX1-HEK293 calcium flux, Fluo-4, BAM8-22 antagonism; active compounds read low;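 active means calcium-response B-score plate-corrected more than 3 library SD below zero, starting fluorescence within 5 deviations, no agonist response on first addition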;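 further: peak minus trough fluorescence over baseline after final BAM8-22 challenge near maximal dose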
RGS4 block – inhibitors of human RGS4 | B-score at 10 µM | 310,000 compounds, 0.45% hits | P49798 | HEK293 M3R/RGS4 inducible, Fluo-4 calcium flux; active compounds read high; triggered by carbachol at its EC20;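 active means B-score, a plate-corrected calcium signal, over three deviations above library mean, with baseline fluorescence within five deviations of library mean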;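 further: RGS4 expression induced by doxycycline in cells with stable M3 receptor; B-score is computed from the integrated fluorescence ratio over baseline after carbachol; higher B-score means a larger calcium signal and so more RGS4 inhibition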
Target sequence (P49798 whole entry, looked up): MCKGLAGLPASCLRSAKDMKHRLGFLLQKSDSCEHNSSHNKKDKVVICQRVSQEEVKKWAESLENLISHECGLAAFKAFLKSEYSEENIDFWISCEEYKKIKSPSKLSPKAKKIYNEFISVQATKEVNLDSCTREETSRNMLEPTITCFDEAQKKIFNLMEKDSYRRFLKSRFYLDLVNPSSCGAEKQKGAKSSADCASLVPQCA
RGS4 block valid – RGS4 inhibitor validation | shares compounds with RGS4 block | HEK293 M3R/RGS4, carbachol calcium Fluo-4 fluorescence; carbachol added at its EC20; 0 = buffer wells, 100 = carbachol control | calcium response, % at 10 µM | 1,700 compounds, 65% hits | AID 492999;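 active means duplicate-averaged calcium response above the buffer-only control mean plus 5 SD of those controls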;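 further: integrated fluorescence ratio F max minus min over baseline F0; higher response in RGS4-induced cells means RGS4 inhibition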
M3R Ca ctr – non-induced cell nonspecific activity of RGS4 inhibitors; shares compounds with RGS4 block; HEK293 M3R non-induced, carbachol calcium Fluo-4; submaximal (EC20) carbachol stimulus; buffer wells 0%, carbachol control wells 100%; activity (percent), % at 10 µM; 1,900 compounds, 20% hits; AID 493000; call rule not given here;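 further: RGS4 induction absent so cells express M3R without RGS4; higher means more calcium signal and flags a non-specific hit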
M3R basal Ca ctr – signal in non-induced cells without carbachol, RGS4 inhibitor counter-screen | shares compounds with RGS4 block | AID 493001 | HEK293 M3R/RGS4 non-induced, Fluo-4 calcium, no carbachol; normalised: buffer wells 0%, carbachol wells 100% | 1,900 compounds, 22% hits | calcium response (agonist-mode artifact), % at 10 µM;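 active means duplicate-averaged calcium rise in uninduced cells above buffer wells' mean plus 5 SD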
* marks the source's active call; other numbers are inactive results; i = inactive; nt = not tested or not shown. Hits are enriched below; roughly 3.5% of the tested compounds scored in any of these assays.

SMILES	MrgX1 agonist	MrgX1 allo act	RGS4 pot	MrgX1 antag	RGS4 block	RGS4 block valid	M3R Ca ctr	M3R basal Ca ctr
CCCSc1ccc([C@H]2N[C@@](C)(C(=O)OC)[C@H]3C(=O)N(C)C(=O)[C@@H]23)cc1	i	i	i	i	i	nt	nt	nt
CC(=O)/C(=N/Nc1ccccc1)N1CCOCC1	i	i	i	i	i	i	i	i
C=C1CCC2[C@](C)(CO)[C@H](O)CC[C@@]2(C)[C@@H]1C/C=C1\C(=O)OC[C@H]1O (stereo partly specified)	i	i	i	i	i	nt	nt	nt
O=C(CCNS(=O)(=O)c1ccc(Br)cc1)NC1CCCCC1	i	i	i	i	i	nt	nt	nt
O=C(/C=C/c1ccc([N+](=O)[O-])cc1)c1cccs1	i	i	i	i	12*	8.0%*	38%*	i
COCCCNC(=S)N(CCO)Cc1cc2cc3c(cc2[nH]c1=O)OCCO3	i	i	i	i	5.2*	i	i	i
COC(=O)Nc1ccc(=O)n(Cc2c(Cl)cccc2Cl)c1	i	i	i	i	i	nt	i	i
CCOC(=O)[C@@H]1[C@H]2COc3ccccc3[C@H]2N2C(=O)N(c3ccc(Cl)cc3)C(=O)[C@]12C	i	i	i	i	i	i	i	i
Cc1csc(SCc2ccc(C(=O)O)cc2)n1	i	i	i	i	i	nt	nt	nt
C=CCNC(=O)/C(C#N)=C/c1ccc(OS(=O)(=O)c2ccc(C)cc2)c(OC)c1	i	i	i	i	4.8*	14%*	i	i
Cc1ccc(-c2cc(-c3ccc(Cl)cc3)c(C#N)c(N)n2)o1	i	i	i	i	6.3*	5.0%*	i	12%*
CCOC(=O)c1cccc(S(=O)(=O)N2CCCC2)c1	i	i	i	i	i	nt	nt	nt
CCc1ccc(CNC(=O)c2cc3c(C)nc4ccccc4c3o2)cc1	i	i	i	i	i	nt	nt	nt
C=CCn1c(CCCNC(=O)C(C)(C)C)nc2ccccc21	i	i	i	i	i	nt	nt	nt
CCC1(C)N=C(N)Nc2nc3cc(C)c(C)cc3n21 (stereo unspecified)	i	i	i	i	i	nt	nt	nt
CCCCCCc1c(C)c2ccc(OCC(=O)N3CCC[C@H]3C(=O)O)c(C)c2oc1=O	i	i	i	i	i	nt	nt	nt
COc1cc(/C=C2/C(=O)NN(c3ccc(F)cc3)C2=O)cc(Cl)c1O	30*	i	i	i	6.2*	14%*	35%*	18%*
COc1ccc(OC)c(C2C=C(C34CC5CC(CC(C5)C3)C4)NC(=S)N2)c1 (stereo unspecified)	i	i	i	i	8.8*	14%*	i	i
Cc1ccc(NC2=NCC(=O)N2CCc2ccccc2)cc1C	i	i	i	i	i	nt	nt	nt
CC(/C=N/NC(=O)c1n[nH]c2c1CCC2)=C\c1ccccc1	i	i	i	i	i	i	i	i
CCC(C)(C)NC(=O)CN(C(=O)CCC(=O)Nc1nccs1)c1ccccc1C	i	i	i	i	i	nt	nt	nt
COc1cc(/C=C2\SC(=S)N(NC(=O)c3ccc(O)cc3)C2=O)ccc1O	i	i	i	i	i	nt	nt	nt
Cc1onc(-c2ccccc2)c1NC(=O)N(CCC#N)Cc1ccccc1	i	i	i	i	6.3*	i	i	i
CCOC(=O)N1CCN(CC(=O)Nc2cc(OC)c(OC)cc2C#N)CC1	i	i	i	i	i	nt	nt	nt
COc1ccccc1NC(=O)C1=C(C)NC(=O)NC1c1cc(C)cs1 (stereo unspecified)	i	i	i	i	i	nt	nt	nt
SMILES	MrgX1 agonist	MrgX1 allo act	RGS4 pot	MrgX1 antag	RGS4 block	RGS4 block valid	M3R Ca ctr	M3R basal Ca ctr
Oc1ccc(-c2csc(-c3ccccc3)n2)cc1O	i	i	i	i	5.8*	24%*	i	i
CCN1C(=O)C(NC(C)=O)c2cc(OC)ccc21 (stereo unspecified)	i	i	i	i	i	nt	nt	nt
CCOC(=O)N1CCC(=NNc2ccnc3cc(Cl)ccc23)CC1	i	i	i	i	i	nt	nt	nt
O=C(Cn1ccc(C(F)(F)F)n1)N=Nc1c(O)[nH]c2ccccc12	i	i	i	i	i	nt	i	i
CC1=C(C#N)c2nc(N)c(C#N)c(C)c2/C1=C\c1ccc(-c2ccccc2C(=O)O)o1	nt	nt	i	nt	5.6*	24%*	32%*	i
COC(=O)c1ccc(NC2(C#N)C(=O)Nc3ccccc32)cc1 (stereo unspecified)	i	i	i	i	i	nt	nt	nt
OCCNCCSc1nc(C2CCCCC2)n(-c2ccccc2Cl)n1	i	i	i	i	i	nt	nt	nt
CC(=O)Nc1ccc2c(c1)nc(CCNC(=O)c1ccco1)n2C	i	i	i	i	i	i	i	i
CCOc1cccc(-c2c(C(=O)N/N=C/c3sccc3C)nnn2-c2nonc2N)c1	i	i	i	i	i	nt	i	i
O=C(Nc1cccc(Cl)c1)Nc1nnc(CC2=CCCCC2)s1	i	i	i	i	10*	5.5%*	i	i
CN(CC(=O)Nc1cccc(C#N)c1)Cc1ccc(Cl)cc1	i	i	i	i	i	nt	nt	nt
COCCNC(=O)NC(=O)CN1CCN(C(c2ccccc2)c2ccccc2)CC1	i	i	i	i	i	nt	nt	nt
O=C(Nc1ccnc(-c2ccncc2)n1)C1CC1	i	i	i	i	i	nt	nt	nt
COc1nn(-c2ccccc2)c(=O)c(Cl)c1Cl	i	i	i	i	5*	10%*	i	i
CCOC(=O)[C@@H]1[C@H]2COc3ccccc3[C@@H]2N2C(=O)N(c3ccccc3)C(=O)[C@]12C	i	i	i	i	i	i	i	i
O=C(/C=C/c1ccc([N+](=O)[O-])cc1)c1cccnc1	i	i	i	i	18*	39%*	52%*	i
O=C(Nc1ccc2[nH]ccc2c1)c1ccc(F)cc1	i	i	i	i	i	nt	nt	nt
